# Results as given in paper PMC10472104 (Clinical Cancer Research, 2023).
# “Also recorded” adds a separate entry of the source.
# Tests used:
# Assay type in all cases: cell-based, human
# γH2AX in TC32 cells = assay: γH2AX expression by Western blotting; conditions: TC32, 24 hours
# Summary of the method: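 Cells grown to 70–80% confluency in six-well plates, settled overnight, serum-starved 24 h, then given DMSO or increasing concentrations of test compound for 24 h. Lysates were transferred to nitrocellulose and blocked. Blots were probed overnight at 4°C with rabbit anti-phospho-H2AX (Ser139) and anti-total H2AX, then 1 h at room temperature with IRDye800CW anti-rabbit, and scanned on an Odyssey imager.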
# γH2AX in CHLA10 cells = assay: γH2AX expression by Western blotting; conditions: CHLA10, 24 hours
# [1] = test system: γH2AX foci in CHLA10 cells; assay: γH2AX foci by immunofluorescence and confocal microscopy; conditions: CHLA10, increasing doses, 24 hours
# Summary of the method: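 Cells were fixed in 4% paraformaldehyde 30 min at room temperature and permeabilized with 0.5% Triton-X. They were probed overnight at 4°C with rabbit anti-phospho-H2AX (Ser139), then Alexa Fluor 488 anti-rabbit, and DAPI-mounted. Foci were counted from confocal images.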
# [2] = test system: TC32 and CHLA10 spheroids; assay: 3D spheroid assays, comparison across both models; conditions: 4 days
# CHLA10 cells = assay: Cell-cycle analysis; conditions: CHLA10 (Fig. 3B)
# TC32 cells = assay: Cell-cycle analysis; conditions: TC32 (Fig. 3A)
Compound,γH2AX expression with increasing doses (γH2AX in TC32 cells),γH2AX expression with increasing doses (γH2AX in CHLA10 cells),γH2AX foci formation [1],spheroid activity compared with kt-3283 [2],cell-cycle arrest induced (CHLA10 cells),cell-cycle arrest induced (TC32 cells)
O=C(c1cc(Cc2n[nH]c(=O)c3ccccc23)ccc1F)N1CCN(C(=O)C2CC2)CC1 [olaparib],induced γH2AX expression in a dose-dependent manner,induced γH2AX expression in a dose-dependent manner,dose-dependent γH2AX foci formation,–,–,–
Cn1ncnc1[C@H]1c2n[nH]c(=O)c3cc(F)cc(c23)N[C@@H]1c1ccc(F)cc1 [talazoparib],–,–,–,equivalent activity; also recorded: equivalent efficacy,–,–
O=C(CCCCCCC(=O)Nc1ccccc1)NO [vorinostat],induced γH2AX expression in a dose-dependent manner,induced γH2AX expression in a dose-dependent manner,milder DNA damage foci formation,–,G0/G1 cell-cycle arrest,G0/G1 cell-cycle arrest
